Data set [1] addresses Mitogen-activated protein kinase 14 (Homo sapiens, UniProt Q16539). Put plainly: Inhibition of GST-fused p38alpha expressed in Escherichia coli. In short, it runs like this: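 GST-tagged p38 and MEK6 at the N-terminus, purified from E. coli. Reaction ran 60 min at rt, was EDTA-quenched, and was read with streptavidin SPA beads. IC50 was fitted from % inhibition against ±EDTA controls. Values are means of >2 experiments.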

Data set [2] can be described thus: Metabolic stability in dog liver S9 microsomal fraction assessed as parent compound turnover after 30 mins. Conditions: read-out: Stability. The format is ADME, subcellular, Canis lupus familiaris. In short, it runs like this:
(§1)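 Test compound was incubated with liver S9 fraction (5 mg protein/mL) for 30 min. Read-out is % turnover of parent compound. Values are means of ≥2 incubations.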

Data set [3] in a line: Metabolic stability in rat liver S9 microsomal fraction assessed as parent compound turnover after 30 mins. The format is ADME, subcellular. The settings on record: read-out: Stability. The gist of the method: as §1
A short description of data set [4]: AUC in Lewis rat at 1 mg/kg, iv. In kind it is ADME, organism-based. Further details: dose 1 mg/kg, route intravenous. The settings on record: plasma.
Data set [5] can be described thus: Volume of distribution at steady state in Lewis rat at 1 mg/kg, iv. In kind it is ADME, organism-based. The settings on record: in vivo, read-out: Vdss. Further details: dose 1 mg/kg, route intravenous.
Data set [6] can be described thus: Clearance in Lewis rat at 1 mg/kg, iv. The format is ADME, organism-based. More on the design: dose 1 mg/kg, route intravenous. The settings on record: in vivo.
A short description of data set [7]: Half life in Lewis rat at 1 mg/kg, iv. The settings on record: in vivo. The format is ADME, organism-based. Further details: dose 1 mg/kg, route intravenous.
The nature of data set [8]: Bioavailability in Lewis rat at 1 mg/kg, iv. The format is ADME, organism-based. Conditions: in vivo.
Data set [9] in a line: Half life in Beagle dog at 1 mg/kg, iv. The format is ADME, organism-based, Canis lupus familiaris. Further details: dose 1 mg/kg, route intravenous. Conditions: in vivo.
Data set [10] can be described thus: Bioavailability in Beagle dog at 1 mg/kg, iv. In kind it is ADME, organism-based, Canis lupus familiaris. The settings on record: in vivo.
Data set [11] in a line: Volume of distribution at steady state in Beagle dog at 1 mg/kg, iv. Further details: dose 1 mg/kg, route intravenous. In kind it is ADME, organism-based, Canis lupus familiaris. The settings on record: in vivo, read-out: Vdss.
Data set [12] is described as follows: Clearance in Beagle dog at 1 mg/kg, iv. Conditions: in vivo. Further details: dose 1 mg/kg, route intravenous. The format is ADME, organism-based, Canis lupus familiaris.
Data set [13] can be described thus: AUC in Beagle dog at 1 mg/kg, iv. In kind it is ADME, organism-based, Canis lupus familiaris. More on the design: dose 1 mg/kg, route intravenous. Conditions: plasma.
A short description of data set [14]: Half life in Lewis rat at 5 mg/kg, iv. The format is ADME, organism-based. Further details: dose 5 mg/kg, route intravenous. The settings on record: in vivo.
Data set [15] concerns the target [Pyruvate dehydrogenase (acetyl-transferring)] kinase isozyme 4, mitochondrial (Homo sapiens, UniProt Q16654). The data set is described as follows: Inhibition of PDHK4.
Data set [16] can be described thus: Clearance in Lewis rat at 5 mg/kg, iv. In kind it is ADME, organism-based. Further details: dose 5 mg/kg, route intravenous. Conditions: in vivo.
Data set [17] in a line: Bioavailability in Lewis rat at 5 mg/kg, iv. In kind it is ADME, organism-based. Conditions: in vivo.
For data set [18], the target named is Cyclin-dependent kinase 2 (Homo sapiens, UniProt P24941). The data set is described as follows: Inhibition of CDK2/CyclinA.
In data set [19] the target is Vascular endothelial growth factor receptor 2 (Homo sapiens, UniProt P35968). The data set is described as follows: Inhibition of VEGFR2.
Data set [20] deals with Glycogen synthase kinase-3 beta (Homo sapiens, UniProt P49841). Put plainly: Inhibition of GSK3-beta.
Chain of Glycogen synthase kinase-3 beta (P49841 whole entry): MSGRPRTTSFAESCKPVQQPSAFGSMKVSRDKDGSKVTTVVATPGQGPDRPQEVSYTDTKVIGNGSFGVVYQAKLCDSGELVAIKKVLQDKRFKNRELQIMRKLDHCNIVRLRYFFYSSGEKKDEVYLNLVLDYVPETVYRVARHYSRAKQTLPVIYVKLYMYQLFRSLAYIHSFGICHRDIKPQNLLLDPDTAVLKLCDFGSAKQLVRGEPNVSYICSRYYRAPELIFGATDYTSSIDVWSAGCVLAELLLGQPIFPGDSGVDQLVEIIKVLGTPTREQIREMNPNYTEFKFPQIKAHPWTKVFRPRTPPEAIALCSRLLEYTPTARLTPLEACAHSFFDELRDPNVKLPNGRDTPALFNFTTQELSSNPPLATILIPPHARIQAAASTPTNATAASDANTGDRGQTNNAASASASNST
Data set [21] addresses Angiopoietin-1 receptor (Homo sapiens, UniProt Q02763). The data set is described as follows: Inhibition of TIE2.
Data set [22] has as its target Macrophage colony-stimulating factor 1 receptor (Homo sapiens, UniProt P07333). The data set is described as follows: Inhibition of C-FMS.
The nature of data set [23]: AUC in Lewis rat at 5 mg/kg, iv. The format is ADME, organism-based. Further details: dose 5 mg/kg, route intravenous. The settings on record: plasma.
Data set [24] deals with RAC-gamma serine/threonine-protein kinase (Homo sapiens, UniProt Q9Y243). Put plainly: Inhibition of AKT3.
Chain of RAC-gamma serine/threonine-protein kinase (Q9Y243 whole entry): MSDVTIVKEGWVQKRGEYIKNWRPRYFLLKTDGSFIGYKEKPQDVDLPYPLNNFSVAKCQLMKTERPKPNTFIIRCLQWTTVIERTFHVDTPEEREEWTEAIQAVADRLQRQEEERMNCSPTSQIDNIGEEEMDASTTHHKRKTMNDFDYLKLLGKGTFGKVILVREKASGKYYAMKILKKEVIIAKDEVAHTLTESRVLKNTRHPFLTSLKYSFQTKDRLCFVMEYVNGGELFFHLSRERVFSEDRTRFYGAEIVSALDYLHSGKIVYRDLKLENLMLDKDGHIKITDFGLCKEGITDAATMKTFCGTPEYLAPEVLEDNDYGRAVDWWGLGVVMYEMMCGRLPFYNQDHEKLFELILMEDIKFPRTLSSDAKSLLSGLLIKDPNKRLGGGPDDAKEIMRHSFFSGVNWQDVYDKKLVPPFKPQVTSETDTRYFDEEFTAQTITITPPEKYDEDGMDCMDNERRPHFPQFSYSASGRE
Data set [25] concerns the target Receptor tyrosine-protein kinase erbB-4 (Homo sapiens, UniProt Q15303). Put plainly: Inhibition of ERBB4.
The test system of data set [26] is Mus musculus. Put plainly: Inhibition of LPS-induced TNF production in mouse at 30 mg/kg, po. The format is functional.
The nature of data set [27]: Volume of distribution at steady state in Lewis rat at 5 mg/kg, iv. More on the design: dose 5 mg/kg, route intravenous. The settings on record: in vivo, read-out: Vdss. In kind it is ADME, organism-based.
For data set [28], the target named is Receptor tyrosine-protein kinase erbB-2 (Homo sapiens, UniProt P04626). Put plainly: Inhibition of ERBB2.
Chain of Receptor tyrosine-protein kinase erbB-2 (P04626 whole entry): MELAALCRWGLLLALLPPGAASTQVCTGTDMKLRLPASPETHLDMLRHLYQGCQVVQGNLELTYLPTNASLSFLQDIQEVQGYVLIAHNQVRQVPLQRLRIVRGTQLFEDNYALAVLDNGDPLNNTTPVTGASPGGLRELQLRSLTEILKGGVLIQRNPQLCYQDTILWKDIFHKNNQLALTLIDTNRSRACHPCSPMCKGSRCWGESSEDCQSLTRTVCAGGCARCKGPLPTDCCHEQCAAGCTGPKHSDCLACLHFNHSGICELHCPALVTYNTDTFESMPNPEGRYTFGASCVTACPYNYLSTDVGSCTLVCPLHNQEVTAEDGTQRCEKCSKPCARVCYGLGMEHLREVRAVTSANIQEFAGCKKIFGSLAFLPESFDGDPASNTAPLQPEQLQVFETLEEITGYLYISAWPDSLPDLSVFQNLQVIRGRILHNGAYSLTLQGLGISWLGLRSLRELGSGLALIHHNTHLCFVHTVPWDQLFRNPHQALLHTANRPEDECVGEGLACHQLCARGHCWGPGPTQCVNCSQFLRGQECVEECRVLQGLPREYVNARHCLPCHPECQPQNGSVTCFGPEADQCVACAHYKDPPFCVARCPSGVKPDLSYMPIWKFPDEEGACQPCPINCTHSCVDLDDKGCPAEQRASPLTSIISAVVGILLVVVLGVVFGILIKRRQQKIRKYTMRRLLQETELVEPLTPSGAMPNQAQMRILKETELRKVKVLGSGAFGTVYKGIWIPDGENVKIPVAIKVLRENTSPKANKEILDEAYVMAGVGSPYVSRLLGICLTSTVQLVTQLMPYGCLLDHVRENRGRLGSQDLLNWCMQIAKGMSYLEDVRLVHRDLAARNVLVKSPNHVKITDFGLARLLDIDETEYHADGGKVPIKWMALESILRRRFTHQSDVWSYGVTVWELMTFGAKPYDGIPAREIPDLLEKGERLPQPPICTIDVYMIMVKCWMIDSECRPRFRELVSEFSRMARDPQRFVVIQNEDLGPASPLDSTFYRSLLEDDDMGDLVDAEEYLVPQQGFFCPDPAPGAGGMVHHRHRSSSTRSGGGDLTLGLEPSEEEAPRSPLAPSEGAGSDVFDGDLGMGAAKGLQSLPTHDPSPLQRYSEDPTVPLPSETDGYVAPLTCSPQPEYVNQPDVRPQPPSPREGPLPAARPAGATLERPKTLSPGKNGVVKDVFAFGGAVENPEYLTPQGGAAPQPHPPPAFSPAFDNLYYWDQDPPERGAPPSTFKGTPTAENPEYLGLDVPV
The subject of data set [29] is PBMC. The data set is described as follows: Inhibition of LPS-induced TNF release in human PBMC. In kind it is functional, cell-based.

Structures are written as SMILES. A value given as a limit tells only on which side of the number the result lay.

Chain of Mitogen-activated protein kinase 14 (Q16539 whole entry, the tested form may be a part): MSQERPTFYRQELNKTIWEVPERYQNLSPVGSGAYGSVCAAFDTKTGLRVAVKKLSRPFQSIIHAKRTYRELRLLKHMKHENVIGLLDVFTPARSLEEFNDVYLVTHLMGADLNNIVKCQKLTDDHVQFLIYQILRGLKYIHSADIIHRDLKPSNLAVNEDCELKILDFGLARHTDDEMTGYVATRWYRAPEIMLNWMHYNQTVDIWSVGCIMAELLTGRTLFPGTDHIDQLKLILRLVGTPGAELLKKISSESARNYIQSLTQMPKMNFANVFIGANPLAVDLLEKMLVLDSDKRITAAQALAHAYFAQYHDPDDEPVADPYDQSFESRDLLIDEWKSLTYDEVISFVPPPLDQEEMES
Chain of Receptor tyrosine-protein kinase erbB-4 (Q15303 whole entry): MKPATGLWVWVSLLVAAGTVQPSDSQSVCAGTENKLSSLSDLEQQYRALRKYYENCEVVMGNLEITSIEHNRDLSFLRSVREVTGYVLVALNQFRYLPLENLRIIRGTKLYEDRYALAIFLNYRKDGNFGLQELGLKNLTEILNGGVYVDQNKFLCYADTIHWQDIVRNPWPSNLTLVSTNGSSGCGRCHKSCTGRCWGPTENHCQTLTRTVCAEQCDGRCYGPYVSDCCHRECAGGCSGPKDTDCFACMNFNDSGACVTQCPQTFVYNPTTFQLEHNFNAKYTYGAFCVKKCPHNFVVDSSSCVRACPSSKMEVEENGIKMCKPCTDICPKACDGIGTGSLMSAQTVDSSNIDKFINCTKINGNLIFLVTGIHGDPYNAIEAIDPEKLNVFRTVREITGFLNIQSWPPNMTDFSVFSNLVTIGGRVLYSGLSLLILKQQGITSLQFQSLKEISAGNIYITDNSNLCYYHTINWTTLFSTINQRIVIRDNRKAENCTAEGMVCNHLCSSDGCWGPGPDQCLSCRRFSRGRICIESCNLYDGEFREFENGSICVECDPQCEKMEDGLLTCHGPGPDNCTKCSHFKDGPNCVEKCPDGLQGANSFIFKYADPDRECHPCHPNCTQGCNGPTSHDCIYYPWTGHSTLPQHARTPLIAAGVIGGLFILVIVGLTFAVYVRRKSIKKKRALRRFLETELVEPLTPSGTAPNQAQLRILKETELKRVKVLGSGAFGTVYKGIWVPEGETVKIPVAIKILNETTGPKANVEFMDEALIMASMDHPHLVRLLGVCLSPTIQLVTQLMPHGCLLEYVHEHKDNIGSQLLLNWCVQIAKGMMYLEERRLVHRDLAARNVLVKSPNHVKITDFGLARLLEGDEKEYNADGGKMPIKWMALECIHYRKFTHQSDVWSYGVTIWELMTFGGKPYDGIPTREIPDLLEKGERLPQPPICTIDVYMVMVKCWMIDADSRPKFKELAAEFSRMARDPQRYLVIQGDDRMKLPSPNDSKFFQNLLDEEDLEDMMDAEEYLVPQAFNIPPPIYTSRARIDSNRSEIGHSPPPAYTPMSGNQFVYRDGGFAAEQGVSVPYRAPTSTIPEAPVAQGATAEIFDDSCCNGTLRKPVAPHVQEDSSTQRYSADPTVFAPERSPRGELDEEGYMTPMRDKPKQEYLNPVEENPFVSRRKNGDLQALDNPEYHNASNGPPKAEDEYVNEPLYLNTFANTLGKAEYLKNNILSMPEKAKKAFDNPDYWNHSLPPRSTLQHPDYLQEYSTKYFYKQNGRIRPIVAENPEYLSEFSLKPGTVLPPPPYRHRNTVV
Chain of Macrophage colony-stimulating factor 1 receptor (P07333 whole entry): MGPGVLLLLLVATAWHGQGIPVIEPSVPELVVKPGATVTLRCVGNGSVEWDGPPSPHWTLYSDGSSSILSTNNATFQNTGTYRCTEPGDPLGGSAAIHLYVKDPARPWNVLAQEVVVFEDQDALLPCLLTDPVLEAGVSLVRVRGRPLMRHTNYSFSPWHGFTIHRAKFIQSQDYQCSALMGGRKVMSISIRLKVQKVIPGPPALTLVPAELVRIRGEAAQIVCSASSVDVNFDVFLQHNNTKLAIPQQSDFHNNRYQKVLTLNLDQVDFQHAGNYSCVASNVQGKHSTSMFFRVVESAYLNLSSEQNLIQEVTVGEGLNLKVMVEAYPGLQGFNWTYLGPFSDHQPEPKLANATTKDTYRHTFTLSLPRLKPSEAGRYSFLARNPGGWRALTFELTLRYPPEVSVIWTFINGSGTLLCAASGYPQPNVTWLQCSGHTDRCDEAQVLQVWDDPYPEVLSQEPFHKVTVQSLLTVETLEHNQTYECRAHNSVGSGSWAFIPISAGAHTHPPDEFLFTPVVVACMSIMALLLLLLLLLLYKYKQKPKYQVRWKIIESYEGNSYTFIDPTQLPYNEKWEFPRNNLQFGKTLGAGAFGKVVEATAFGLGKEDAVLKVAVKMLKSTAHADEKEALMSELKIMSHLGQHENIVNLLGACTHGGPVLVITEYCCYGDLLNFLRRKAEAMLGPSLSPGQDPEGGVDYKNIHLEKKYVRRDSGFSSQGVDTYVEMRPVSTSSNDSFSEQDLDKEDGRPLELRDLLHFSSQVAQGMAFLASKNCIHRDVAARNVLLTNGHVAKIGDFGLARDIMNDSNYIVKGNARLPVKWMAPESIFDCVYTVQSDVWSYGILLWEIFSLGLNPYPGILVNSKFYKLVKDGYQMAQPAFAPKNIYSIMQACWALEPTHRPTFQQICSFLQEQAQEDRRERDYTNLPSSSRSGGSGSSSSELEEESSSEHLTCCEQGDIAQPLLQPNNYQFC

With `Cc1cccn2nc(-c3ccc(F)cc3)c(-c3ccncc3)c12`, the concentration for half-maximal inhibition (IC50) – broadly, the point on the concentration scale where inhibition reaches its midpoint – in data set [1] turned out to be 280 nM.
Molecule `Cc1ccc2c(-c3ccncc3)c(-c3ccc(F)cc3)nn2c1` gave a 50% inhibitory concentration (IC50) in data set [1] of 150 nM. The metabolised at 0.5 h amounted to 81% in [2] and 99% in data set [3].
With `Cc1cccc2c(-c3ccncc3)c(-c3ccc(F)cc3)nn12`, the half-maximal inhibitory concentration (IC50) in [1] is 150 nM. In addition, the metabolised at 0.5 h in data set [2] was 93%; in [3] it was 43%.
With `Fc1ccc(-c2nn3cc(C(F)(F)F)ccc3c2-c2ccncc2)cc1`, in data set [1], half-maximal inhibition (IC50) was put at 200 nM. In addition, the AUC (as a rule, concentration integrated over time) in data set [4] turned out to be 500 ng·h/mL. Besides, the metabolised at 0.5 h in data set [2] and in [3] was 0% in each case. For the same molecule, the Vd in data set [5] turned out to be 5.4 L/kg. In addition, the clearance (usually a measure of how efficiently the substance is removed, as volume per time) in data set [6] worked out at 34 mL/min/kg. The half-life (as a rule, how long it takes for the measured level to halve) in data set [7] is 2.5 h. In addition, in data set [8], the bioavailability (in general, dose-corrected exposure relative to a reference, in per cent) is 84%.
`N#Cc1ccc2c(-c3ccncc3)c(-c3ccc(F)cc3)nn2c1`: inhibition in data set [1] was half-maximal at 140 nM (IC50).
In the case of `Fc1ccc(-c2nn3c(OC4CCCC4)cccc3c2-c2ccncc2)cc1`, the concentration for half-maximal inhibition (IC50) in data set [1] stood at 170 nM. The metabolised at 0.5 h in [2] is 18%; in [3], 8%.
In turn, `Fc1ccc(-c2nn3cc(Cl)ccc3c2-c2ccncc2)cc1` had an IC50 in data set [1] of 150 nM.
In data set [1], `Fc1ccc(-c2nn3cccc(F)c3c2-c2ccncc2)cc1` showed an IC50 of 240 nM. Further, the values for the metabolised at 0.5 h in data set [2] and in data set [3] were 39% and 21%, respectively.
In data set [1], `Fc1ccc(-c2nn3c(OCC(F)(F)F)cccc3c2-c2ccncc2)cc1` registered an IC50 of 70 nM. The AUC in [4] was determined as 500 ng·h/mL; in data set [13] it was 1500 ng·h/mL. The metabolised at 0.5 h in [2] and in data set [3] was 0% in each case. The half-life in data set [9] was 6.5 h; in [7] it was 2.1 h. Further, the bioavailability amounted to 32% in data set [10] and 72% in [8]. For the same molecule, the Vd came out at 5.4 L/kg in data set [5] and 8.2 L/kg in data set [11]. The clearance in data set [6] is 40 mL/min/kg; in data set [12] it was 17 mL/min/kg.
In data set [1], `Fc1ccc(-c2nn3cc(F)ccc3c2-c2ccncc2)cc1` came in with an IC50 of 160 nM. Besides, the figures for the metabolised at 0.5 h in data set [2] and in [3] were 23% and 1%, respectively.
For the molecule `Fc1ccc(-c2nn3c(Cl)cccc3c2-c2ccncc2)cc1`, the IC50 in [1] came out at 150 nM. Moreover, the metabolised at 0.5 h in data set [2] came out at 84%; in data set [3], 37%.
`CCOc1cccc2c(-c3ccncc3)c(-c3ccc(F)cc3)nn12` yielded an IC50 in data set [1] of 50 nM.
`Cc1ccn2nc(-c3ccc(F)cc3)c(-c3ccncc3)c2c1` showed an IC50 in data set [1] of 160 nM. The molecule also displayed an AUC in data set [4] of 200 ng·h/mL. Also, the Vd in data set [5] came to 2 L/kg. This molecule also gave a clearance in [6] of 83 mL/min/kg. In data set [7], this molecule gave a half-life of 1.2 h. Moreover, the metabolised at 0.5 h in data set [3] is 60%.
For `Fc1ccc(-c2nn3ccccc3c2-c2ccncc2)cc1` [GW434756X], the half-life in data set [14] is 1.2 h; in [9], 1.9 h. Besides, the IC50 in [1] is 120 nM; in [15], more than 10000 nM; in data set [18], more than 10000 nM; in data set [19], more than 10000 nM; in data set [20], 2200 nM; in data set [21], more than 10000 nM. The IC50 in [22] was more than 10000 nM; in data set [24], more than 10000 nM; in data set [25], more than 10000 nM; in data set [28], more than 10000 nM; in [29] it was 300 nM. For the same molecule, the clearance in data set [16] amounted to 49 mL/min/kg; in data set [12], 34 mL/min/kg. The bioavailability was determined as 50% in data set [17] and 18% in data set [10]. Also, the results for the metabolised at 0.5 h in data set [2] and in data set [3] were 81% and 27%, respectively. The values for the Vd in [11] and in [27] were 3.8 L/kg and 3.2 L/kg, respectively. The AUC was determined as 1700 ng·h/mL in [23] and 500 ng·h/mL in data set [13]. In addition, the inhibition in vivo – broadly, the change of the read-out against control, counted positive when it falls – at 30 mg/kg in data set [26] amounted to 65%.

The values are drawn from ChEMBL document CHEMBL1152233, “The identification of pyrazolo[1,5-a]pyridines as potent p38 kinase inhibitors” (Bioorg Med Chem Lett, 2008).
